Active and inactive are the calls of the source. No cut-off for these calls is given here.
Experiments:
MDA-MB-436 = assay: Antiproliferative activity against human MDA-MB-436 cells assessed as cell growth inhibition incubated for 7 days by CCK-8 assay; type: functional, cell-based; conditions: MDA-MB-436, 168 h
In short: (§1)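 Cells were sub-cultured at least twice and seeded for 24 h before dosing. Compounds came from 10 mM DMSO stocks, given as 10 points of 3-fold serial dilution starting at 10-20 μM. Incubation was about 7 days (Capan-1 13 days) at 37 °C, 5% CO2. Read-out was CCK-8 absorbance at 450 nm, as % growth versus DMSO wells (duplicate wells). IC50 was fitted by nonlinear regression; three independent experiments.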

CAPAN-1 = assay: Antiproliferative activity against human CAPAN-1 cells assessed as cell growth inhibition incubated for 13 days by CCK-8 assay; type: functional, cell-based; conditions: CAPAN-1, 312 h; in short: as §1
[1] = target: von Hippel-Lindau disease tumor suppressor/Poly [ADP-ribose] polymerase 1 (Homo sapiens) (UniProt P09874+P40337); assay: Protac activity at VHL/PARP1 in human MDA-MB-436 cells assessed as reduction in PARP1 protein level at 1 uM incubated for 24 hrs by western blot analysis; type: cell-based
[2] = target: T1, Protein cereblon/Poly [ADP-ribose] polymerase 1 (Homo sapiens, UniProt P09874+Q96SW2); assay: Protac activity at CRBN/PARP1 in human MDA-MB-436 cells assessed as induction of PARP1 degradation at 100 nM incubated for 24 hrs by Western blot analysis relative to control; type: cell-based
In short: (§2)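 MDA-MB-436 cells (RPMI-1640, 10% FBS) seeded 24 h, then exposed to compound at 1, 10, 100 and 1000 nM for 24 h. Lysates in RIPA with protease inhibitors, 20-30 µg protein by SDS-PAGE, PARP1 immunoblot with β-tubulin loading control; PARP1/β-tubulin ratio normalized to DMSO control set at 100.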

[3] = target: T1, Protein cereblon/Poly [ADP-ribose] polymerase 1; assay: Protac activity at CRBN/PARP1 in human MDA-MB-436 cells assessed as induction of PARP1 degradation at 1 uM incubated for 24 hrs by Western blot analysis relative to control; type: cell-based; in short: as §2
[4] = target: T1, Protein cereblon/Poly [ADP-ribose] polymerase 1; assay: Protac activity at CRBN/PARP1 in human MDA-MB-436 cells assessed as induction of PARP1 degradation at 10 nM incubated for 24 hrs by Western blot analysis relative to control; type: cell-based; in short: as §2
[5] = Acute toxicity in Balb/c mouse xenografted with SW-620 cells assessed as mean weight loss at 50 mg/kg, po qd administered for 5 days measured on day 6 relative to control; type: organism-based; conditions: in vivo, 144 h, time 6 day
SW-620 = assay: Antitumor activity against SW-620 cells xenografted in Balb/c mouse assessed as tumor growth suppression at 50 mg/kg, po administered once daily for 5 days; type: functional, organism-based; conditions: time 5.0 day
In short: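 Male BALB/c nude mice carried SW620 xenografts (6×10^6 cells s.c.), randomized at ~150 mm³ (6 per group). TMZ 50 mg/kg was given orally once daily on days 0-4, 45 min after the partner drug. Partners were 5 or 10 mg/kg intraperitoneally or 10 mg/kg by oral gavage, daily for 5 days. Vehicle was 5% DMSO/20% PEG400/10% Cremophor EL/65% saline. Tumor volume and body weight were recorded 2-3 times weekly.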

T1 sequence (P09874 2-1014 limits assumed): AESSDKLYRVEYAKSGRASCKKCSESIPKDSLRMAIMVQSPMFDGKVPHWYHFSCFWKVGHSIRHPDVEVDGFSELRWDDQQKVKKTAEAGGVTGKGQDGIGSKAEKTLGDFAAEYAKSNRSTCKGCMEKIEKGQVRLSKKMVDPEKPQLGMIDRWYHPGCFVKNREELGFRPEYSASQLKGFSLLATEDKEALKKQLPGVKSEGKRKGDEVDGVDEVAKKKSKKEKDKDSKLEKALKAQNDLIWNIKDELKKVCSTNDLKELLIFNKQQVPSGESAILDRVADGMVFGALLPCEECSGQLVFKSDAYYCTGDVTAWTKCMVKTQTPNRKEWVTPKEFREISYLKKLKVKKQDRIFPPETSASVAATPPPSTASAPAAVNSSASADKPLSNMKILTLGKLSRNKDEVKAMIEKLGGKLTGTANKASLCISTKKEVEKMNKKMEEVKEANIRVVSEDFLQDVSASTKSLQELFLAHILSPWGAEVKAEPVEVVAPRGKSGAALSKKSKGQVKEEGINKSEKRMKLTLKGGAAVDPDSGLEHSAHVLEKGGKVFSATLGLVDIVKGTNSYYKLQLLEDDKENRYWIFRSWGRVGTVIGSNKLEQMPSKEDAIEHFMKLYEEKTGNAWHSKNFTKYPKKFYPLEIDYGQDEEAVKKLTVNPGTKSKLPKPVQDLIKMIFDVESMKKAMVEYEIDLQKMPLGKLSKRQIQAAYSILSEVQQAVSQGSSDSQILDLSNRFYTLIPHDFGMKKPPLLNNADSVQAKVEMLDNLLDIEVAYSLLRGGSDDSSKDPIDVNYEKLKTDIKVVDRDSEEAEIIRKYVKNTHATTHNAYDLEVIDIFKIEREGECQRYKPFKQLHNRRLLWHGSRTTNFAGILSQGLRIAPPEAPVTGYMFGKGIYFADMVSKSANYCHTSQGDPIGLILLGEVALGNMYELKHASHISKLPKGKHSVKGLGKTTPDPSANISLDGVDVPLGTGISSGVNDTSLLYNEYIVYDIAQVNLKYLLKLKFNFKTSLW
T1 sequence (Q96SW2 whole entry partner): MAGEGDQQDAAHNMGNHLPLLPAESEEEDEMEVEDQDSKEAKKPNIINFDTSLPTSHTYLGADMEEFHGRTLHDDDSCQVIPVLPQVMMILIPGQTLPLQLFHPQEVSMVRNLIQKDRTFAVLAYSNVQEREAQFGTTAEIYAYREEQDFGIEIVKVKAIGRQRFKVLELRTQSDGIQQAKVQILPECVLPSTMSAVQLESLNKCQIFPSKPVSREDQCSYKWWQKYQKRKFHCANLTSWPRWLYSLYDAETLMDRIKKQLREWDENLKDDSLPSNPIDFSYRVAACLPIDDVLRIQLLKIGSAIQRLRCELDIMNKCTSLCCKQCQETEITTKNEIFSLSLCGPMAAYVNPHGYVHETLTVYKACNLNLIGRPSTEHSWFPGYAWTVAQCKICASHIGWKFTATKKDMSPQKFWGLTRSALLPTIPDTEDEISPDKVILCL
von Hippel-Lindau disease tumor suppressor/Poly [ADP-ribose] polymerase 1 (Homo sapiens), sequence (P09874 whole entry, looked up): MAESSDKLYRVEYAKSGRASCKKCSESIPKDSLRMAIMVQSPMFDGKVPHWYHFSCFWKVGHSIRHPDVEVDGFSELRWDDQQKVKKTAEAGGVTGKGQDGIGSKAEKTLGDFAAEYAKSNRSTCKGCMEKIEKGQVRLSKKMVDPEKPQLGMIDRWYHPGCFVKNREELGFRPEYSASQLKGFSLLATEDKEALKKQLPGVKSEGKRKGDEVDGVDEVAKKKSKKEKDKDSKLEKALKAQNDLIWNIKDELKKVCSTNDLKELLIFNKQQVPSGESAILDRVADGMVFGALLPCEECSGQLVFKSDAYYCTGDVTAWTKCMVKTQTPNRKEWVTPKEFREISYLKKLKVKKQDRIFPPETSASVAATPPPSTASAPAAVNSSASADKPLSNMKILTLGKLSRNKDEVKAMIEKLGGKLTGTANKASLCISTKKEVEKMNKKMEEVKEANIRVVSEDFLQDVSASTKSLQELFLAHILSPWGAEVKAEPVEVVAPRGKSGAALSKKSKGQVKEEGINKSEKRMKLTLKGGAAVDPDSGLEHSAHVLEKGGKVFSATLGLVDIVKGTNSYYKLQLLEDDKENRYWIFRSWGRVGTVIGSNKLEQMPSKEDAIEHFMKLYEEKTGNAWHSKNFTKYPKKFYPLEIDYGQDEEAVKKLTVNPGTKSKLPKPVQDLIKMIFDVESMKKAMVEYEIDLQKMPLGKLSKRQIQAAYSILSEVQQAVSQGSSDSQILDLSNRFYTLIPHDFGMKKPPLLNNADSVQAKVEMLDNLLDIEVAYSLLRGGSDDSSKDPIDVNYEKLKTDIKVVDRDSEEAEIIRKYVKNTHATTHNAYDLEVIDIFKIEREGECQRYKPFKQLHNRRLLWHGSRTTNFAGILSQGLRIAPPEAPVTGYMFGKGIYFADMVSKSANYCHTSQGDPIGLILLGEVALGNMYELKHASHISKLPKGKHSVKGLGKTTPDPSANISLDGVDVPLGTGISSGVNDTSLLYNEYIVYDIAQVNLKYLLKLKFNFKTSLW
von Hippel-Lindau disease tumor suppressor/Poly [ADP-ribose] polymerase 1 (Homo sapiens), sequence (P40337 whole entry, looked up): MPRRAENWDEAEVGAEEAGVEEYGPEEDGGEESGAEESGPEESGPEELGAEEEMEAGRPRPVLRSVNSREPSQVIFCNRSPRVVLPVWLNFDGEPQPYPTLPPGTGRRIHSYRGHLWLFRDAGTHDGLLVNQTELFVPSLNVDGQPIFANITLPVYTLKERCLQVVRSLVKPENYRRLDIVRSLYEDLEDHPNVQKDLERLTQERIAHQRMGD

SMILES	IC50 (MDA-MB-436)	IC50 (CAPAN-1)	further results
O=C(CCCNC(=O)COc1cccc2c1C(=O)N(C1CCC(=O)NC1=O)C2=O)NCCCCCC(=O)N1CCN(C(=O)c2cc(Cc3n[nH]c(=O)c4ccccc34)ccc2F)CC1 (centres undefined)	1200 nM	3100 nM	
Cc1ncsc1-c1ccc(CNC(=O)[C@@H]2C[C@@H](O)CN2C(=O)[C@@H](NC(=O)CNC(=O)CCCCCCCCCCC(=O)N2CCN(C(=O)c3cc(Cc4n[nH]c(=O)c5ccccc45)ccc3F)CC2)C(C)(C)C)cc1	1200 nM	1600 nM	Activity [1]: inactive
O=C(CCCCCCCCCCC(=O)N1CCN(C(=O)c2cc(Cc3n[nH]c(=O)c4ccccc34)ccc2F)CC1)NCCCCNc1cccc2c1C(=O)N(C1CCC(=O)NC1=O)C2=O (centres undefined)	39 nM	131 nM	Activity [2]: 90.5%; Activity [3]: 45%; Activity [4]: 70%
O=C(CCCCCCCCCCC(=O)N1CCN(C(=O)c2cc(Cc3n[nH]c(=O)c4ccccc34)ccc2F)CC1)NCCCOCCOCCOCCCNc1cccc2c1C(=O)N(C1CCC(=O)NC1=O)C2=O (centres undefined)	65 nM	154 nM	
Cn1nnc2c(C(N)=O)ncn2c1=O [TEMOZOLOMIDE]			Activity [5]: 9%; Activity (SW-620): Active
O=C(CCCCCCCCCCC(=O)N1CCN(C(=O)c2cc(Cc3n[nH]c(=O)c4ccccc34)ccc2F)CC1)NCCOCCNc1cccc2c1C(=O)N(C1CCC(=O)NC1=O)C2=O (centres undefined)	47 nM	120 nM	
Cc1ncsc1-c1ccc(CNC(=O)[C@@H]2C[C@@H](O)CN2C(=O)[C@@H](NC(=O)CCCCCCCCCCC(=O)N2CCN(C(=O)c3cc(Cc4n[nH]c(=O)c5ccccc45)ccc3F)CC2)C(C)(C)C)cc1	54 nM	87 nM	Activity [1]: inactive
Cc1ncsc1-c1ccc(CNC(=O)[C@@H]2C[C@@H](O)CN2C(=O)[C@@H](NC(=O)CCCCCNC(=O)CCCCCCCCCCC(=O)N2CCN(C(=O)c3cc(Cc4n[nH]c(=O)c5ccccc45)ccc3F)CC2)C(C)(C)C)cc1	120 nM	170 nM	Activity [1]: inactive
O=C(CCCCCCCCCCC(=O)N1CCN(C(=O)c2cc(Cc3n[nH]c(=O)c4ccccc34)ccc2F)CC1)NCCCCCCNc1cccc2c1C(=O)N(C1CCC(=O)NC1=O)C2=O (centres undefined)	42 nM	110 nM	
O=C(CCCCCNC(=O)COc1cccc2c1C(=O)N(C1CCC(=O)NC1=O)C2=O)NCCCCCC(=O)N1CCN(C(=O)c2cc(Cc3n[nH]c(=O)c4ccccc34)ccc2F)CC1 (centres undefined)	950 nM	1500 nM	
O=C(CCCCC(=O)N1CCN(C(=O)c2cc(Cc3n[nH]c(=O)c4ccccc34)ccc2F)CC1)NCCNc1cccc2c1C(=O)N(C1CCC(=O)NC1=O)C2=O (centres undefined)	> 10000 nM	> 10000 nM	
O=C(CCCCCCCCCCC(=O)N1CCN(C(=O)c2cc(Cc3n[nH]c(=O)c4ccccc34)ccc2F)CC1)NCCNc1cccc2c1CN(C1CCC(=O)NC1=O)C2=O (centres undefined)	92 nM	194 nM	
O=C(CCCCCNC(=O)CNc1cccc2c1C(=O)N(C1CCC(=O)NC1=O)C2=O)NCCCCCC(=O)N1CCN(C(=O)c2cc(Cc3n[nH]c(=O)c4ccccc34)ccc2F)CC1 (centres undefined)	1700 nM	2200 nM	
O=C(CCCCCCCCCCCC(=O)N1CCN(C(=O)c2cc(Cc3n[nH]c(=O)c4ccccc34)ccc2F)CC1)NCCNc1cccc2c1C(=O)N(C1CCC(=O)NC1=O)C2=O (centres undefined)	21 nM	87 nM	
